This is an account of results in publication PMC11255784 (RSC Advances, 2024).

One assay has as its system Mtb H37Rv strain. The assay is described as follows: Anti-TB activity, Microplate Alamar Blue Assay. The class given is cell-based, Mycobacterium tuberculosis. The note with it: MABA, triplicates. A general note: The colour change of resazurin is a common sign of viable cells or microbes.
The test system of the next assay is HEK293T cells. The assay is described as follows: Cytotoxicity studies on HEK293T cell line. The class given is cell-based, human. Conditions: for Selective index (SI): HEK293T IC50 versus MIC against Mtb H37Rv; for IC50: Homo sapiens, HEK-293T, read-out: IC50 (HEK293T). The procedure, abridged:
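Normal human embryonic kidney HEK293T cells were exposed to test compounds over a dose range of 7 to 2000 μM, and cell proliferation was read as OD at 450 nm to give IC50.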

The next assay has as its system Mtb H37Rv. The note with it: cited from earlier work.
Setting [1] is: Mycobacterium tuberculosis, H37RV.

Molecule `Cc1ccc(NCC(=O)N2CCN(c3nc4ncccc4cc3C#N)CC2)cc1C` [ANC-3, 2-(4-((3,4-Dimethylphenyl)glycyl)piperazin-1-yl)-1,8-naphthyridine-3-carbonitrile] had an MIC in the assay on Mtb H37Rv strain (setting [1]) of 50 µg/mL.

In the assay with Mtb H37Rv strain (setting [1]), `Nc1ccc(C(=O)O)c(O)c1` [p-Amino salicylic acid, reference compound] returned a minimum inhibitory concentration (MIC) of 12.5 µg/mL.

For `CC[C@@H](CO)NCCN[C@@H](CC)CO` [Ethambutol, reference compound], the minimum inhibitory concentration (MIC) in the assay on Mtb H37Rv strain (setting [1]) amounted to 6.25 µg/mL.

As to “2-(4-(Phenylglycyl) piperazin-1-yl)-1,8-naphthyridine-3-carbonitrile [ANC-1]”, the MIC against Mtb H37Rv strain was 25 µg/mL; against Mtb H37Rv strain (value in brackets), 67.12 µM.

Regarding `N#Cc1cc2cccnc2nc1N1CCN(C(=O)CNc2cccc(C(F)(F)F)c2)CC1` [ANC-12, 2-(4-((3-(Trifluoromethyl)phenyl)glycyl)piperazin-1-yl)-1,8-naphthyridine-3-carbonitrile], the minimum inhibitory concentration (MIC) against Mtb H37Rv strain (setting [1]) turned out to be 25 µg/mL.

For `NNC(=O)c1ccncc1` [Isoniazid, reference compound], the MIC in the assay with Mtb H37Rv strain (setting [1]) was determined as 0.36 µg/mL.

Regarding `N#Cc1cc2cccnc2nc1N1CCN(CC(=O)Nc2ccc([N+](=O)[O-])cc2)CC1` [ANA-11, 2-(4-(3-Cyano-1,8-naphthyridin-2-yl)piperazin-1-yl)-N-(4-nitrophenyl)acetamide], in the assay on Mtb H37Rv strain (setting [1]), the MIC came to 25 µg/mL.

In turn, `N#Cc1cc2cccnc2nc1N1CCN(CC(=O)Nc2ccccc2[N+](=O)[O-])CC1` [ANA-7, 2-(4-(3-Cyano-1,8-naphthyridin-2-yl)piperazin-1-yl)-N-(2-nitrophenyl)acetamide] returned a minimum inhibitory concentration (MIC) in the assay on Mtb H37Rv strain (setting [1]) of 12.5 µg/mL. In the assay with HEK293T cells, the “Selective index (SI)” value turned out to be 19 and the concentration for half-maximal inhibition (IC50) stood at 571.2 ± 4.45 µM.

Molecule `N#Cc1cc2cccnc2nc1N1CCN(C(=O)CNc2ccc(Cl)cc2)CC1` [ANC-6, 2-(4-((4-Chlorophenyl)glycyl)piperazin-1-yl)-1,8-naphthyridine-3-carbonitrile] showed an MIC against Mtb H37Rv strain (setting [1]) of 25 µg/mL.

As to `N#Cc1cc2cccnc2nc1N1CCN(C(=O)c2ccc([N+](=O)[O-])o2)CC1` [ANA-12, 2-(4-(5-Nitrofuran-2-carbonyl)piperazin-1-yl)-1,8-naphthyridine-3-carbonitrile], the minimum inhibitory concentration (MIC) with Mtb H37Rv strain (setting [1]) was determined as 6.25 µg/mL. Further, in the assay with HEK293T cells, the “Selective index (SI)” value worked out at 27 and the half-maximal inhibitory concentration (IC50) was 451 ± 20.2 µM.

In the case of `N#Cc1cc2cccnc2nc1N1CCN(CC(=O)Nc2ccc(F)cc2)CC1` [ANA-4, 2-(4-(3-Cyano-1,8-naphthyridin-2-yl)piperazin-1-yl)-N-(4-fluorophenyl)acetamide], the minimal inhibitory concentration (MIC) in the assay on Mtb H37Rv strain (setting [1]) was 25 µg/mL.

In the assay on Mtb H37Rv strain (setting [1]), `N#Cc1cc2cccnc2nc1N1CCN(CC(=O)Nc2ccccc2)CC1` [ANA-1, 2-(4-(3-Cyano-1,8-naphthyridin-2-yl)piperazin-1-yl)-N-phenylacetamide] had an MIC of 12.5 µg/mL. Moreover, in the assay on HEK293T cells, the “Selective index (SI)” value was determined as 17 and the IC50 came to 580 ± 20.2 µM.

`N#Cc1cc2cccnc2nc1N1CCN(C(=O)CCl)CC1` [ANI-2, 2-(4-(2-Chloroacetyl)piperazin-1-yl)-1,8-naphthyridine-3-carbonitrile] yielded an MIC in the assay with Mtb H37Rv strain (setting [1]) of 25 µg/mL.

On to `N#Cc1cc2cccnc2nc1N1CCN(CC(=O)Nc2cccc([N+](=O)[O-])c2)CC1` [ANA-10, 2-(4-(3-Cyano-1,8-naphthyridin-2-yl)piperazin-1-yl)-N-(3-nitrophenyl)acetamide], for which the minimal inhibitory concentration (MIC) against Mtb H37Rv strain (setting [1]) amounted to 12.5 µg/mL.

Take `CCc1ccc(NC(=O)CN2CCN(c3nc4ncccc4cc3C#N)CC2)cc1` [ANA-2, 2-(4-(3-Cyano-1,8-naphthyridin-2-yl)piperazin-1-yl)-N-(4-ethylphenyl)acetamide]: the minimum inhibitory concentration (MIC) against Mtb H37Rv strain (setting [1]) was 25 µg/mL.

For `N#Cc1cc2cccnc2nc1N1CCN(C(=O)CNc2ccc(Br)cc2[N+](=O)[O-])CC1` [ANC-10, 2-(4-((4-Bromo-2-nitrophenyl)glycyl)piperazin-1-yl)-1,8-naphthyridine-3-carbonitrile], the MIC against Mtb H37Rv strain (setting [1]) was above 50 µg/mL.

The molecule `N#Cc1cc2cccnc2nc1N1CCN(CC(=O)Nc2ccc(Br)cc2)CC1` [ANA-5, N-(4-Bromophenyl)-2-(4-(3-cyano-1,8-naphthyridin-2-yl)piperazin-1-yl)acetamide] had an MIC in the assay on Mtb H37Rv strain (setting [1]) of 25 µg/mL.

`N#Cc1cc2cccnc2nc1N1CCN(C(=O)CNc2ccc(Br)cc2)CC1` [ANC-7, 2-(4-((4-Bromophenyl)glycyl)piperazin-1-yl)-1,8-naphthyridine-3-carbonitrile]: it took 25 µg/mL to inhibit growth against Mtb H37Rv strain (setting [1]) (MIC).

As for `CO[C@H]1/C=C/O[C@@]2(C)Oc3c(C)c(O)c4c(O)c(c(/C=N/N5CCN(C)CC5)c(O)c4c3C2=O)NC(=O)/C(C)=C\C=C\[C@H](C)[C@H](O)[C@@H](C)[C@@H](O)[C@@H](C)[C@H](OC(C)=O)[C@@H]1C` [Rifampicin, reference compound], the minimum inhibitory concentration (MIC) in the assay on Mtb H37Rv strain (setting [1]) was found to be 3.13 µg/mL. Further, in the assay with Mtb H37Rv, the “inhibition against Mtb H37Rv” value was 98%.

`Cc1ccc(NC(=O)CN2CCN(c3nc4ncccc4cc3C#N)CC2)cc1C` [ANA-3, 2-(4-(3-Cyano-1,8-naphthyridin-2-yl)piperazin-1-yl)-N-(3,4-dimethylphenyl)acetamide]: the minimal inhibitory concentration (MIC) against Mtb H37Rv strain (setting [1]) is 25 µg/mL.

In the assay with Mtb H37Rv strain (setting [1]), `N#Cc1cc2cccnc2nc1N1CCN(C(=O)CNc2ccccc2I)CC1` [ANC-9, 2-(4-((2-Iodophenyl)glycyl)piperazin-1-yl)-1,8-naphthyridine-3-carbonitrile] showed an MIC of 25 µg/mL.

`N#Cc1cc2cccnc2nc1N1CCN(CC(=O)Nc2cccc(C(F)(F)F)c2)CC1` [ANA-8, 2-(4-(3-Cyano-1,8-naphthyridin-2-yl)piperazin-1-yl)-N-(3(trifluoromethyl)phenyl)acetamide] gave an MIC in the assay with Mtb H37Rv strain (setting [1]) of 12.5 µg/mL.

In the assay with Mtb H37Rv strain (setting [1]), `N#Cc1cc2cccnc2nc1N1CCN(C(=O)CNc2ccc(F)cc2)CC1` [ANC-5, 2-(4-((4-Fluorophenyl)glycyl)piperazin-1-yl)-1,8-naphthyridine-3-carbonitrile] returned an MIC of 25 µg/mL.

In the assay with Mtb H37Rv strain (setting [1]), `N#Cc1cc2cccnc2nc1N1CCNCC1` [ANI-1, 2-(Piperazin-1-yl)-1,8-naphthyridine-3-carbonitrile] yielded a minimum inhibitory concentration (MIC) of 25 µg/mL.

In turn, `N#Cc1cc2cccnc2nc1N1CCN(CC(=O)Nc2ccc(F)c(F)c2)CC1` [ANA-9, 2-(4-(3-Cyano-1,8-naphthyridin-2-yl)piperazin-1-yl)-N-(3,4-difluorophenyl)acetamide] returned an MIC against Mtb H37Rv strain (setting [1]) of 25 µg/mL.

`N#Cc1cc2cccnc2nc1N1CCN(C(=O)CNc2ccc(F)c(F)c2)CC1` [ANC-14, 2-(4-((3,4-Difluorophenyl)glycyl)piperazin-1-yl)-1,8-naphthyridine-3-carbonitrile] returned an MIC against Mtb H37Rv strain (setting [1]) above 50 µg/mL.

Turning to `N#Cc1cc2cccnc2nc1N1CCN(C(=O)CNc2ccccc2F)CC1` [ANC-8, 2-(4-((2-Fluorophenyl)glycyl)piperazin-1-yl)-1,8-naphthyridine-3-carbonitrile], the MIC in the assay with Mtb H37Rv strain (setting [1]) was 25 µg/mL.

In the assay on Mtb H37Rv strain (setting [1]), `N#Cc1cc2cccnc2nc1N1CCN(CC(=O)Nc2ccccc2F)CC1` [ANA-6, 2-(4-(3-Cyano-1,8-naphthyridin-2-yl)piperazin-1-yl)-N-(2-fluorophenyl)acetamide] displayed an MIC of 12.5 µg/mL. In addition, in the assay on HEK293T cells, the “Selective index (SI)” value is on record as 23 and the IC50 was 753 ± 7.63 µM.

On to `N#Cc1cc2cccnc2nc1N1CCN(C(=O)CNc2cccc(Cl)c2)CC1` [ANC-11, 2-(4-((3-Chlorophenyl)glycyl)piperazin-1-yl)-1,8-naphthyridine-3-carbonitrile], for which it took 50 µg/mL to inhibit growth against Mtb H37Rv strain (setting [1]) (MIC).

With `CCc1ccc(NCC(=O)N2CCN(c3nc4ncccc4cc3C#N)CC2)cc1` [ANC-2, 2-(4-((4-Ethylphenyl)glycyl)piperazin-1-yl)-1,8-naphthyridine-3-carbonitrile], inhibition of growth with Mtb H37Rv strain (setting [1]) (MIC) required 12.5 µg/mL. For the same molecule, in the assay with HEK293T cells, the “Selective index (SI)” value came to 11 and the IC50 came out at 330 ± 3.4 µM.

Molecule `N#Cc1cc2cccnc2nc1N1CCN(C(=O)CNc2ccc(Cl)cc2Cl)CC1` [ANC-13, 2-(4-((2,4-Dichlorophenyl)glycyl)piperazin-1-yl)-1,8-naphthyridine-3-carbonitrile] yielded a minimal inhibitory concentration (MIC) against Mtb H37Rv strain (setting [1]) of 50 µg/mL.

As usually defined, the MIC is the smallest concentration in the dilution series that meets the test's criterion for growth inhibition. High values mean weaker potency, low ones greater potency. Usually IC50 stands for the point on the concentration scale where inhibition reaches its midpoint.
